Columns and labels:
Type in all cases: cell-based
[1] = biological target: T1, Vitamin D3 receptor (Homo sapiens) (UniProt P11473); experiment: Downregulation of VDR expression in human MCF7 cells at 10 uM after 6 hrs in presence of proteasome inhibitor MG132 by Western blot method relative to lamin B
T1 sequence (whole entry): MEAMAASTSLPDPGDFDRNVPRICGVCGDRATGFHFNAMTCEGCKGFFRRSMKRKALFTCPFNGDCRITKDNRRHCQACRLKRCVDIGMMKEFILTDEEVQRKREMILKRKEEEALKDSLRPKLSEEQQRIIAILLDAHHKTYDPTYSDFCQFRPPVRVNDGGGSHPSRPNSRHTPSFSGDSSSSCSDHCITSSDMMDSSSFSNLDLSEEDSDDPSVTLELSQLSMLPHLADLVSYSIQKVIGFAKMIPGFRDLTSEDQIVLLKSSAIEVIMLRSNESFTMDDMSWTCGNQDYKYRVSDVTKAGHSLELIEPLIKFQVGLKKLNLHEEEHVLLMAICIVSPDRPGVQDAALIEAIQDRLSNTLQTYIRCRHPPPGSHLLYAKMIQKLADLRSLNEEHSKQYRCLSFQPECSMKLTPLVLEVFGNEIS
Outline: (§1)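 MCF-7 cells kept in DMEM with 10% FBS, kanamycin and 10 μg/mL insulin, then exposed to compounds for 6 h. Lysates made in SDS buffer (0.1 M Tris-HCl pH 8.0, 10% glycerol, 1% SDS), boiled, BCA-normalized and run on SDS-PAGE. Blots probed with anti-ERα, AR, AhR or VDR and β-actin or lamin B. Chemiluminescence quantified as target/loading-protein ratio; means ± S.E., n=3.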

[2] = biological target: T2, Estrogen receptor (Homo sapiens) (UniProt P03372); experiment: Downregulation of ERalpha expression in human MCF7 cells at 3 uM after 6 hrs in presence of proteasome inhibitor MG132 by Western blot method relative to lamin B; outline: as §1
T2 sequence (whole entry): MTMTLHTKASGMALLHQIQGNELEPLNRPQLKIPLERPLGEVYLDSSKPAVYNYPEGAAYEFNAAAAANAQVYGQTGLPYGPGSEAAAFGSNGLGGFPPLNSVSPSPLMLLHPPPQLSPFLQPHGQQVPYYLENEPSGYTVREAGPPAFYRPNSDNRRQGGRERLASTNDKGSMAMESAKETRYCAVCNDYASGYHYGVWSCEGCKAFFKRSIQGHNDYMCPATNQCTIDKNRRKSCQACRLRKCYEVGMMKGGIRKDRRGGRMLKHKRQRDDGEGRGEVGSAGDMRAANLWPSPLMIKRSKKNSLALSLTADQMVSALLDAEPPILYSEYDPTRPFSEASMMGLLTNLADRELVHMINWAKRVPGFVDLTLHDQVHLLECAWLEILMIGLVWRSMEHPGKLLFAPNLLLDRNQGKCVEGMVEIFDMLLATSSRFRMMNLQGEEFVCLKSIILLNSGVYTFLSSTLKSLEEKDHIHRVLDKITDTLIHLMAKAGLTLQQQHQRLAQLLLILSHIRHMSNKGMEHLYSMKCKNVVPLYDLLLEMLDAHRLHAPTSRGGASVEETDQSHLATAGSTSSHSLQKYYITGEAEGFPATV

[3] = biological target: T2, Estrogen receptor (Homo sapiens); experiment: Downregulation of ERalpha expression in human MCF7 cells at 10 uM after 6 hrs by Western blot method relative to lamin B; outline: as §1
[4] = biological target: T2, Estrogen receptor (Homo sapiens); experiment: Downregulation of ERalpha expression in human MCF7 cells at 1 uM after 6 hrs by Western blot method relative to beta-actin; outline: as §1
[5] = biological target: T3, Androgen receptor (Homo sapiens) (UniProt P10275); experiment: Downregulation of androgen receptor expression in human MCF7 cells at 3 uM after 6 hrs by Western blot method relative to lamin B; outline: as §1
T3 sequence (whole entry): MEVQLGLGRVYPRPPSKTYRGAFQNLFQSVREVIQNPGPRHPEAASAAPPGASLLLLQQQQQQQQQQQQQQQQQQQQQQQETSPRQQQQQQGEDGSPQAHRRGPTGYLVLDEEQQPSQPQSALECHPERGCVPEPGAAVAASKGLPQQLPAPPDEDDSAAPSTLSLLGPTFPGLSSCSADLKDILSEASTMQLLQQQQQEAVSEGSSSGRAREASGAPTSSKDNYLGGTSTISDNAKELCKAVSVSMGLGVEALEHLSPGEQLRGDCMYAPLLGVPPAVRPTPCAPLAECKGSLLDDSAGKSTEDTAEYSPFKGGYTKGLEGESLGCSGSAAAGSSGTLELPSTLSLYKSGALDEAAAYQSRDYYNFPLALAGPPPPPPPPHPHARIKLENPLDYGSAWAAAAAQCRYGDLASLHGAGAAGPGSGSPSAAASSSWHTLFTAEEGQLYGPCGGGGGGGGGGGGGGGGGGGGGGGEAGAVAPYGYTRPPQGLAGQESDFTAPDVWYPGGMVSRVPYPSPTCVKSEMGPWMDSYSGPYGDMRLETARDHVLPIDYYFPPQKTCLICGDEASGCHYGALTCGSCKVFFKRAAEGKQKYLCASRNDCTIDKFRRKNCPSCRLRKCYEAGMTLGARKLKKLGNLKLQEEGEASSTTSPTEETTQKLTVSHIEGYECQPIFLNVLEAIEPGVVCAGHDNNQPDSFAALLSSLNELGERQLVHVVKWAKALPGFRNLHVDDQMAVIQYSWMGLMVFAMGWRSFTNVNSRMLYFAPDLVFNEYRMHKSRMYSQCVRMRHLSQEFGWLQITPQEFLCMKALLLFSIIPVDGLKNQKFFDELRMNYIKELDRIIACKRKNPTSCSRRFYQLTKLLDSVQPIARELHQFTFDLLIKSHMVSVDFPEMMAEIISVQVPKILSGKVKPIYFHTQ

Q: Which results are given for `CCCCCCCCCCNCCOc1ccc(C(CCC)(CCC)c2ccc(O)c(C)c2)cc1C`?
A: Activity [1]: 86%; Activity [2]: 101%; Activity [3]: 32 to 44%; Activity [4]: 76%; Activity [5]: 106%

Reference: ChEMBL document CHEMBL4138058, “Design and synthesis of novel selective estrogen receptor degradation inducers based on the diphenylheptane skeleton” (Medchemcomm, 2017)
